ChEMBL document CHEMBL1240337, “Identification of proteases that regulate erythrocyte rupture by the malaria parasite Plasmodium falciparum” (Nat Chem Biol, 2008)
Activity calls are given as the source filed them. The rule behind the calls is not given here.

Experiments:
Plasmodium falciparum [1] = assay: Antiplasmodial activity against Plasmodium falciparum infected in human erythrocytes assessed as blockade of parasite-mediated rupture of erythrocytes by Giemsa staining; type: functional, organism-based
In short: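 Giemsa-stained thin blood films were read from schizonts exposed at 36 h post invasion to 10 µM inhibitor, to assess rupture and morphology.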

Plasmodium falciparum [2] = assay: Antiplasmodial activity against Plasmodium falciparum schizont infected in human erythrocytes assessed as effect on schizont morphology at 1 to 50 uM after 24 by propidium iodide staining-based FACS analysis; type: functional, organism-based
[3] = molecular target: T1, Preprocathepsin c, putative (Plasmodium falciparum 3D7) (UniProt Q8I0V1); assay: Inhibition of Plasmodium falciparum 3D7 PFL2290w by fluorescence spectrophotometry
T1 sequence (whole entry): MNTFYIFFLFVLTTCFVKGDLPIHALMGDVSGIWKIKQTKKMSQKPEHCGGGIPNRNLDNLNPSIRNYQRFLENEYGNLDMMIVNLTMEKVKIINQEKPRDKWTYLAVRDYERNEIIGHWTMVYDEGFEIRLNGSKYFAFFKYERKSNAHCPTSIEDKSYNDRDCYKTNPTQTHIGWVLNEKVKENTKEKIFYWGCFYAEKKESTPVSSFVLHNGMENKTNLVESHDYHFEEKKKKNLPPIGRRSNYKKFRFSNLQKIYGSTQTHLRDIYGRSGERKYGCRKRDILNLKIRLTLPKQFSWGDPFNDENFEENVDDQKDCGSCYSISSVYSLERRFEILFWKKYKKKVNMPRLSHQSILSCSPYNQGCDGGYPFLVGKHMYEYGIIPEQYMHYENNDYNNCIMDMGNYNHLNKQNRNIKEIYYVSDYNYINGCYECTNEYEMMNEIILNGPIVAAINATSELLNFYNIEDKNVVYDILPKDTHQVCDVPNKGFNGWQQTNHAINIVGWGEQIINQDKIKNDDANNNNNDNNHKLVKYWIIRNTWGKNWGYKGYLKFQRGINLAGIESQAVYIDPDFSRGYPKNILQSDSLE

[4] = molecular target: T2, Protease, putative (Plasmodium falciparum 3D7) (UniProt Q8I1Y2); assay: Inhibition of Plasmodium falciparum 3D7 PFD0230c by fluorescence spectrophotometry
T2 sequence (whole entry): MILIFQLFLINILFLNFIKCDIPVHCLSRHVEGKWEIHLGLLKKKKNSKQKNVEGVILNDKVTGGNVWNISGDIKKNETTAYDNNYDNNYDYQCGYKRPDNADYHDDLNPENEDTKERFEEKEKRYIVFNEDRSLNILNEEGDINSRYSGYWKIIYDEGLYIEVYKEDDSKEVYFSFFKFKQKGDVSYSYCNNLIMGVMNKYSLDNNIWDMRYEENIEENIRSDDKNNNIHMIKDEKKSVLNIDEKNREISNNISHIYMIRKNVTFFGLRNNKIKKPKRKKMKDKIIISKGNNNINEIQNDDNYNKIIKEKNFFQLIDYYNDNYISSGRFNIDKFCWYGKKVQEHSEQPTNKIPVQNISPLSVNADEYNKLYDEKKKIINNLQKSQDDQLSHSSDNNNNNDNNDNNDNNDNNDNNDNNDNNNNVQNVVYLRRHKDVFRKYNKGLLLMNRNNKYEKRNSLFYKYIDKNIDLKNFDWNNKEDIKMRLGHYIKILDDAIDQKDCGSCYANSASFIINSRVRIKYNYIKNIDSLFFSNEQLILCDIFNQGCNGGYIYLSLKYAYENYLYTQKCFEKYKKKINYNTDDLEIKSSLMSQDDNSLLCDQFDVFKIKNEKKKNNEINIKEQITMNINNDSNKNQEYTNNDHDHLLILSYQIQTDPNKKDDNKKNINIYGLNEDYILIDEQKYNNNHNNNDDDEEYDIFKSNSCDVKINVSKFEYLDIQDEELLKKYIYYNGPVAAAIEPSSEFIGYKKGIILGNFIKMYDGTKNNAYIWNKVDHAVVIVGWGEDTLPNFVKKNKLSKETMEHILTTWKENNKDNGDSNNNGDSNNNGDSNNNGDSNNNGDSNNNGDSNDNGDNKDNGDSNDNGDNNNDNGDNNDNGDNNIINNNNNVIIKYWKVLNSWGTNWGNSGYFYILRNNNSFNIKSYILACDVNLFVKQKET

[5] = molecular target: T3, Probable cathepsin C (Plasmodium falciparum 3D7) (UniProt Q8IIJ9); assay: Inhibition of Plasmodium falciparum 3D7 cathepsin C by fluorescence spectrophotometry
T3 sequence (whole entry): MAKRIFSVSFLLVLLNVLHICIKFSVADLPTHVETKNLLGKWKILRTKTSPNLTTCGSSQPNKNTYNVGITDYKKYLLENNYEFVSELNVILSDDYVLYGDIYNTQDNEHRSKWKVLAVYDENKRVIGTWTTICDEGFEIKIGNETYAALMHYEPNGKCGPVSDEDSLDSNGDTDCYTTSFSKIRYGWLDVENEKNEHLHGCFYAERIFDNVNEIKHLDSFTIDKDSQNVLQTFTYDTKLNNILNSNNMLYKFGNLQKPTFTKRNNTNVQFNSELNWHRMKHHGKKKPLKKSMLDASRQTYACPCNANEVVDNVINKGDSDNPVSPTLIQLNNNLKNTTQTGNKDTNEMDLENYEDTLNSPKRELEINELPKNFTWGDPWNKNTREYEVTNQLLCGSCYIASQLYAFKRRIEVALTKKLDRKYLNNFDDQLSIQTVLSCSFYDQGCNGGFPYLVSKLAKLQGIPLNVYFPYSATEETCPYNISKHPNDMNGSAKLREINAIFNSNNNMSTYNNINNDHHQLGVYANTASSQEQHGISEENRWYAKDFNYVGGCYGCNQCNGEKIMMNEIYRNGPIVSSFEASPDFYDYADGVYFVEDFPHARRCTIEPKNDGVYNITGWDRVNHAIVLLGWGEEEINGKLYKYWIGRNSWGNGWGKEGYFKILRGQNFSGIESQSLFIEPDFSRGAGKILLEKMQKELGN

Plasmodium falciparum [6] = assay: Inhibition of Plasmodium falciparum 3D7 falcipain-2 by fluorescence spectrophotometry
[7] = Cytotoxicity against african green monkey BSC1 cells after 24 hrs by celltiter glo assay; type: cell-based; conditions: chlorocebus aethiops, bsc-1, 24 h
In short: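 BSC-1 African green monkey kidney epithelial cells exposed to compounds; viability read by CellTiter-Glo luminescence.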

Plasmodium falciparum [8] = assay: Antiplasmodial activity against Plasmodium falciparum schizont infected in human erythrocytes assessed as inhibition of ring-stage parasite growth at 1 to 50 uM after 24 by propidium iodide staining-based FACS analysis; type: functional, organism-based
Plasmodium falciparum [9] = assay: Antiplasmodial activity against Plasmodium falciparum schizont infected in human erythrocytes assessed as effect on parasite ring-to-schizont morphology at 1 to 50 uM after 24 by propidium iodide staining-based FACS analysis; type: functional, organism-based

Row | Compound | Activity (Plasmodium falciparum [1]) | Activity (Plasmodium falciparum [2]) | inhibition [3] | inhibition [4] | inhibition [5] | inhibition (Plasmodium falciparum [6]) | Activity [7] | inhibition (Plasmodium falciparum [8]) | Activity (Plasmodium falciparum [9])
1 | CCC[C@H](N)C(=O)N[C@H](/C=C/S(=O)(=O)c1ccccc1)CCc1ccccc1 | Active | inactive | inactive | Active | Active | Active | Non-toxic | Active | inactive
2 | C[C@H](N)C(=O)N[C@H](/C=C/S(=O)(=O)c1ccccc1)CCc1ccccc1 | Active | inactive | inactive | Active | Active | Active | Non-toxic | Active | inactive
